The source of these data is ChEMBL document CHEMBL1629633, “Prevalence of sulfonamide resistance genes in bacterial isolates from manured agricultural soils and pig slurry in the United Kingdom” (2009).

For experiment [1], the system named is Acinetobacter calcoaceticus. Briefly: Antimicrobial activity against Acinetobacter calcoaceticus isolate C35 harboring sul1 to sul3 genes assessed as antibiotic resistance breakpoint by agar dilution method. It counts as functional. In a few lines:
(§1)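 Agar dilution on Iso-Sensitest agar for MICs and resistance breakpoints. Each isolate's inoculum (100 μl) was adjusted to OD600 0.4. Isolates came from soil cores of a field given pig slurry, or from the pig slurry itself. They were picked from nonselective or antibiotic plates incubated aerobically at 28°C, purified by restreaking, checked for sul genes by PCR and identified by 16S rRNA sequencing.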

Experiment [2] relates to Acinetobacter lwoffii. Briefly: Antimicrobial activity against Acinetobacter lwoffii isolate C15 harboring sul1 to sul3 genes assessed as antibiotic resistance breakpoint by agar dilution method. It counts as functional. In a few lines: as §1
(In general: In agar dilution, organisms are placed on agar that contains the substance at set levels.)

The subject of experiment [3] is Acinetobacter lwoffii. Briefly: Antimicrobial activity against Acinetobacter lwoffii isolate C2 harboring sul1 to sul3 genes assessed as antibiotic resistance breakpoint by agar dilution method. It counts as functional. In a few lines: as §1
For a further experiment, the system named is Pseudomonas lini. Briefly: Antimicrobial activity against Pseudomonas lini isolate C701 harboring sul1 to sul3 genes assessed as antibiotic resistance breakpoint by agar dilution method. Type of experiment: functional. Summed up:
as §1

Experiment [4] in a line: Antimicrobial activity against Psychrobacter ikaite isolate C713 harboring sul1 to sul3 genes assessed as antibiotic resistance breakpoint by agar dilution method. It counts as functional. Summed up:
(§2)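 Isolates were recovered from manured clay soil or pig slurry on Iso-Sensitest agar at 28°C. sul genes were detected by PCR, and identity was assigned by ~800 bp 16S rRNA sequencing. MICs and resistance breakpoints were found by agar dilution on Iso-Sensitest agar, with each inoculum (100 μl) adjusted to OD600 0.4.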

Experiment [5] relates to Acinetobacter calcoaceticus. The experiment is described as follows: Antimicrobial activity against Acinetobacter calcoaceticus isolate C36 harboring sul1 to sul3 genes assessed as antibiotic resistance breakpoint by agar dilution method. Type of experiment: functional. Summed up: as §1
Experiment [6] has as its system Acinetobacter rhizosphaerae. The experiment is described as follows: Antimicrobial activity against Acinetobacter rhizosphaerae isolate C44 harboring sul1 to sul3 genes assessed as antibiotic resistance breakpoint by agar dilution method. It counts as functional. In a few lines:
as §1

Experiment [7] concerns Acinetobacter lwoffii. The experiment is described as follows: Antimicrobial activity against Acinetobacter lwoffii isolate C141 harboring sul1 to sul3 genes assessed as antibiotic resistance breakpoint by agar dilution method. Type of experiment: functional. In a few lines: as §1
Experiment [8] in a line: Antimicrobial activity against Acinetobacter sp. An9 isolate PGS49 harboring sul1 to sul3 genes assessed as antibiotic resistance breakpoint by agar dilution method. It counts as functional. Summed up:
as §1

The test system of another experiment is Bacillus psychrodurans. Briefly: Antimicrobial activity against Bacillus psychrodurans isolate C328 harboring sul1 to sul3 genes assessed as antibiotic resistance breakpoint by agar dilution method. Type of experiment: functional, Psychrobacillus psychrodurans. In a few lines: as §1
The subject of experiment [9] is Lysinibacillus sphaericus. The experiment is described as follows: Antimicrobial activity against Bacillus sphaericus isolate C237 harboring sul1 to sul3 genes assessed as antibiotic resistance breakpoint by agar dilution method. Type of experiment: functional. In a few lines: as §1
The next experiment deals with Acinetobacter baumannii. Briefly: Antimicrobial activity against Acinetobacter baumannii isolate C442 harboring sul1 to sul3 genes assessed as antibiotic resistance breakpoint by agar dilution method. It counts as functional. In a few lines: as §1
In experiment [10] the test system is Psychrobacter frigidicola. Briefly: Antimicrobial activity against Psychrobacter frigidicola isolate C712 harboring sul1 to sul3 genes assessed as antibiotic resistance breakpoint by agar dilution method. Type of experiment: functional. Summed up: as §1
The test system of experiment [11] is Arthrobacter arilaitensis. Briefly: Antimicrobial activity against Arthrobacter arilaitensis isolate C361 harboring sul1 to sul3 genes assessed as antibiotic resistance breakpoint by agar dilution method. Type of experiment: functional, Glutamicibacter arilaitensis. In a few lines: as §1
Experiment [12] concerns Acinetobacter lwoffii. The experiment is described as follows: Antimicrobial activity against Acinetobacter lwoffii isolate C37 harboring sul1 to sul3 genes assessed as antibiotic resistance breakpoint by agar dilution method. Type of experiment: functional. Summed up:
as §1

Experiment [13] is described as follows: Antimicrobial activity against Acinetobacter sp. N2 isolate C439 harboring sul1 to sul3 genes assessed as antibiotic resistance breakpoint by agar dilution method. Type of experiment: functional. In a few lines:
as §1

For a further experiment, the system named is Shigella flexneri. Briefly: Antimicrobial activity against Shigella flexneri isolate C506 harboring sul1 to sul3 genes assessed as antibiotic resistance breakpoint by agar dilution method. It counts as functional. In a few lines:
as §2

Experiment [14] in a line: Antimicrobial activity against Psychrobacter sp. DY9-2 isolate C711 harboring sul1 to sul3 genes assessed as antibiotic resistance breakpoint by agar dilution method. Type of experiment: functional. In a few lines:
as §2

Experiment [15] in a line: Antimicrobial activity against Psychrobacter ikaite isolate C20 harboring sul1 to sul3 genes assessed as antibiotic resistance breakpoint by agar dilution method. Type of experiment: functional. Summed up:
as §1

Experiment [16] has as its system Aerococcus viridans. Briefly: Antimicrobial activity against Aerococcus viridans isolate PGS22 harboring sul1 to sul3 genes assessed as antibiotic resistance breakpoint by agar dilution method. It counts as functional. Summed up:
as §1

Another experiment relates to Pseudomonas putida. The experiment is described as follows: Antimicrobial activity against Pseudomonas putida isolate C231 harboring sul1 to sul3 genes assessed as antibiotic resistance breakpoint by agar dilution method. Type of experiment: functional. In a few lines:
as §1

For experiment [17], the system named is Acinetobacter lwoffii. The experiment is described as follows: Antimicrobial activity against Acinetobacter lwoffii isolate PGS47 harboring sul1 to sul3 genes assessed as antibiotic resistance breakpoint by agar dilution method. Type of experiment: functional. Summed up: as §1
For the next experiment, the system named is Enterococcus hirae. Briefly: Antimicrobial activity against Enterococcus hirae isolate PGS48 harboring sul1 to sul3 genes assessed as antibiotic resistance breakpoint by agar dilution method. It counts as functional. Summed up:
as §1

The next experiment relates to Providencia stuartii. Briefly: Antimicrobial activity against Providencia stuartii isolate C167 harboring sul1 to sul3 genes assessed as antibiotic resistance breakpoint by agar dilution method. It counts as functional. Summed up:
as §1

For experiment [18], the system named is Stenotrophomonas maltophilia. The experiment is described as follows: Antimicrobial activity against Stenotrophomonas maltophilia isolate C422 harboring sul1 to sul3 genes assessed as antibiotic resistance breakpoint by agar dilution method. Type of experiment: functional. In a few lines:
as §2

In the next experiment the test system is Enterococcus sulfureus. Briefly: Antimicrobial activity against Enterococcus sulfureus isolate PGS61 harboring sul1 to sul3 genes assessed as antibiotic resistance breakpoint by agar dilution method. It counts as functional. In a few lines:
as §1

Experiment [19] has as its system Aerococcus viridans. Briefly: Antimicrobial activity against Aerococcus viridans isolate PGS21 harboring sul1 to sul3 genes assessed as antibiotic resistance breakpoint by agar dilution method. Type of experiment: functional. In a few lines:
as §1

The test system of a further experiment is Pseudomonas borealis. The experiment is described as follows: Antimicrobial activity against Pseudomonas borealis isolate C5 harboring sul1 to sul3 genes assessed as antibiotic resistance breakpoint by agar dilution method. It counts as functional. In a few lines:
as §1

The nature of experiment [20]: Antimicrobial activity against Psychrobacter ikaite isolate C410 harboring sul1 to sul3 genes assessed as antibiotic resistance breakpoint by agar dilution method. It counts as functional. Summed up:
as §2

The subject of the next experiment is Pseudomonas fluorescens. The experiment is described as follows: Antimicrobial activity against Pseudomonas fluorescens isolate C131 harboring sul1 to sul3 genes assessed as antibiotic resistance breakpoint by agar dilution method. Type of experiment: functional. In a few lines:
as §1

On to `CCn1cc(C(=O)O)c(=O)c2ccc(C)nc21` [NALIDIXIC ACID], for which the Activity (in experiment [1]; in the experiment with Acinetobacter lwoffii [2]; in the experiment with Acinetobacter lwoffii [3]; in the experiment with Pseudomonas lini; in experiment [4]; in experiment [5]) was 16 µg/mL in each case. Also, the Activity (in experiment [6]; with Acinetobacter lwoffii [7]; in [8]; in the experiment with Bacillus psychrodurans; in [9]; in the experiment on Acinetobacter baumannii) was 16 µg/mL each time. For the same molecule, the Activity (in experiment [10]; in [11]; in the experiment on Acinetobacter lwoffii [12]; in experiment [13]; with Shigella flexneri; in experiment [14]) was 16 µg/mL each time. Further, the Activity (in experiment [15]; with Aerococcus viridans [16]; in the experiment with Pseudomonas putida; in the experiment on Acinetobacter lwoffii [17]) was 16 µg/mL throughout.

For `NC[C@H]1O[C@H](O[C@H]2[C@H](O)[C@@H](O[C@H]3O[C@H](CO)[C@@H](O)[C@H](N)[C@H]3O)[C@H](N)C[C@@H]2N)[C@H](O)[C@@H](O)[C@@H]1O` [KANAMYCIN], the Activity in the experiment with Acinetobacter lwoffii [7], with Bacillus psychrodurans and with Shigella flexneri was 16 µg/mL each time.

For `CN[C@@H]1[C@H](O[C@H]2[C@H](O[C@H]3[C@H](O)[C@@H](O)[C@H](N=C(N)N)[C@@H](O)[C@@H]3N=C(N)N)O[C@@H](C)[C@]2(O)C=O)O[C@@H](CO)[C@H](O)[C@H]1O` [STREPTOMYCIN], the Activity (in experiment [1]; in the experiment on Acinetobacter lwoffii [2]; in the experiment with Acinetobacter lwoffii [3]; in the experiment on Pseudomonas lini; in experiment [4]; in experiment [5]) was 16 µg/mL in each case. Moreover, the Activity (in [6]; in the experiment on Acinetobacter lwoffii [7]; in experiment [8]; in the experiment on Bacillus psychrodurans; in experiment [9]; in [10]) was 16 µg/mL each time. For the same molecule, the Activity (in the experiment with Enterococcus hirae; in the experiment on Providencia stuartii; in experiment [11]; with Acinetobacter lwoffii [12]; in experiment [13]; in [18]) was 16 µg/mL throughout. Further, the Activity (in the experiment on Shigella flexneri; in experiment [14]; in the experiment on Enterococcus sulfureus; in [15]; with Aerococcus viridans [16]; in the experiment on Acinetobacter lwoffii [17]) was 16 µg/mL in each case.

As for `O=C(N[C@H](CO)[C@H](O)c1ccc([N+](=O)[O-])cc1)C(Cl)Cl` [CHLORAMPHENICOL], the Activity (in the experiment with Aerococcus viridans [19]; in [1]; with Acinetobacter lwoffii [2]; with Acinetobacter lwoffii [3]; in experiment [4]; in experiment [5]) was 16 µg/mL each time. The Activity (in the experiment with Pseudomonas borealis; in [6]; in the experiment with Acinetobacter lwoffii [7]; with Bacillus psychrodurans; with Acinetobacter baumannii; in experiment [11]) was 16 µg/mL throughout. Moreover, the Activity (in the experiment with Acinetobacter lwoffii [12]; in the experiment with Shigella flexneri; in experiment [15]; in the experiment with Aerococcus viridans [16]; in the experiment on Pseudomonas putida) was 16 µg/mL each time.

As for `NC[C@@H]1O[C@H](O[C@H]2[C@@H](O)[C@H](O[C@@H]3[C@@H](O)[C@H](N)C[C@H](N)[C@H]3O[C@H]3O[C@H](CN)[C@@H](O)[C@H](O)[C@H]3N)O[C@@H]2CO)[C@H](N)[C@@H](O)[C@@H]1O` [FRAMYCETIN], the Activity (with Acinetobacter lwoffii [2]; in experiment [6]; in the experiment with Acinetobacter lwoffii [7]; in the experiment with Bacillus psychrodurans; in [11]; in the experiment on Shigella flexneri) was 8 µg/mL each time. The Activity in the experiment on Aerococcus viridans [16] and in the experiment with Pseudomonas putida was 8 µg/mL in each case.

Consider `COc1cc(Cc2cnc(N)nc2N)cc(OC)c1OC` [TRIMETHOPRIM], for which the Activity (in experiment [1]; in the experiment with Acinetobacter lwoffii [2]; in the experiment with Acinetobacter lwoffii [3]; with Pseudomonas lini; in [4]; in [5]) was 16 µg/mL each time. Besides, the Activity (in experiment [6]; in the experiment on Acinetobacter lwoffii [7]; in [9]; in experiment [10]; with Acinetobacter lwoffii [12]; in experiment [13]) was 16 µg/mL in each case. In addition, the Activity (in the experiment with Shigella flexneri; in [14]; in experiment [15]) was 16 µg/mL in each case.

Turning to `CC1(C)S[C@@H]2[C@H](NC(=O)[C@H](N)c3ccccc3)C(=O)N2[C@H]1C(=O)O` [AMPICILLIN], the Activity in the experiment with Pseudomonas lini, in the experiment on Acinetobacter lwoffii [7], with Shigella flexneri and with Pseudomonas putida was 16 µg/mL in each case.

As to `CN(C)[C@@H]1C(O)=C(C(N)=O)C(=O)[C@@]2(O)C(O)=C3C(=O)c4c(O)cccc4[C@@](C)(O)[C@H]3C[C@@H]12` [TETRACYCLINE], the Activity (in the experiment with Aerococcus viridans [19]; in experiment [1]; in the experiment with Acinetobacter lwoffii [2]; in the experiment on Acinetobacter lwoffii [3]; in [4]; in [20]) was 8 µg/mL throughout. Also, the Activity (in experiment [5]; in the experiment with Pseudomonas borealis; in [6]; in the experiment on Acinetobacter lwoffii [7]; in the experiment on Bacillus psychrodurans; in the experiment on Acinetobacter baumannii) was 8 µg/mL each time. For the same molecule, the Activity (in experiment [10]; in the experiment on Enterococcus hirae; with Pseudomonas fluorescens; with Providencia stuartii; in experiment [11]; in the experiment on Acinetobacter lwoffii [12]) was 8 µg/mL each time. The Activity (in experiment [13]; with Shigella flexneri; in experiment [14]; in the experiment on Enterococcus sulfureus; in [15]; with Aerococcus viridans [16]) was 8 µg/mL throughout. Further, the Activity in the experiment with Pseudomonas putida is 8 µg/mL.
